Source: ChEMBL document CHEMBL1806466, “2-Amino-4-methyl-5-phenylethyl substituted-7-N-benzyl-pyrrolo[2,3-d]pyrimidines as novel antitumor antimitotic agents that also reverse tumor resistance” (Bioorg Med Chem, 2011)
Active and inactive are the calls of the source. The rule behind the calls is not given here.

Key:
Bos taurus = species on record: Bos taurus; assay: Effect on bovine brain microtubule depolymerization assessed as decrease in absorbance at wavelength 340 nm after 15 mins
In short: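 Bovine brain tubulin purified by three assembly/disassembly cycles followed by ion exchange. Tubulin at 2.5 mg/mL […] in 1 M glutamate, pH 6.6, with 4% DMSO, preincubated with compound at 0 °C for 15 min. 0.5 mM GTP then added and samples warmed to 37 °C. A340 monitored about 60 min.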

NCI-H322M = assay: Antitumor activity against human NCI-H322M cells after 48 hrs by sulforhodamine B assay; type: functional
In short: (§1)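 NCI-60 screen, adherent lines: grown in RPMI 1640 with 5% FBS and 2 mM L-glutamine. Seeded at 5,000–40,000 cells/well by doubling time and preincubated 24 h at 37 °C, 5% CO2, with time-zero plates TCA-fixed. Five concentrations (10-fold or half-log) given for 48 h. Fixed with cold TCA (10% final), then SRB-stained and read at A515. GI50 is 50% reduction of net protein increase versus control.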

MCF7 [1] = assay: Resistance factor, ratio of IC50 for drug-resistant […] human NCI/ADR cells expressing Pgp in absence of vinblastin to IC50 for drug-sensitive human MCF7 cells in presence of 50 nM vinblastin; type: functional
M14 = assay: Antitumor activity against human M14 cells after 48 hrs by sulforhodamine B assay; type: functional; conditions: M14, 48 h; in short: as §1
NCI/ADR-RES = assay: Antitumor activity against human NCI/ADR-RES cells after 48 hrs by sulforhodamine B assay; type: functional; in short: as §1
RPMI-8226 = assay: Antitumor activity against human RPMI8226 cells after 48 hrs by sulforhodamine B assay; type: functional; conditions: RPMI-8226, 48 h
In short: (§2)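 NCI-60 screen, suspension lines: grown in RPMI 1640 with 5% FBS and 2 mM L-glutamine. Seeded at 5,000–40,000 cells/well and preincubated 24 h at 37 °C, 5% CO2, with time-zero plates fixed. Five concentrations (10-fold or half-log) given for 48 h. Settled cells fixed with 80% TCA (16% final), then SRB-stained and read at 515 nm. GI50 is from the net growth relative to time zero and control.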

UACC-62 = assay: Antitumor activity against human UACC62 cells after 48 hrs by sulforhodamine B assay; type: functional; conditions: UACC-62, 48 h
In short: (§3)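 NCI-60 panel lines grown in RPMI 1640 with 5% FBS and 2 mM L-glutamine. Cells plated at 5,000–40,000/well by doubling time, given 24 h before drug, then exposed to five concentrations for 48 h at 37 °C. Time-zero plates fixed with TCA. Cells fixed with TCA, stained with 0.4% SRB, read at 515 nm. GI50 = 50% reduction in net protein increase versus control.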

OVCAR-8 = assay: Antitumor activity against human OVCAR8 cells after 48 hrs by sulforhodamine B assay; type: functional; conditions: OVCAR-8, 48 h; in short: as §1
MCF7 [2] = assay: Antitumor activity against human MCF7 cells after 48 hrs by sulforhodamine B assay; type: functional; conditions: MCF7, 48 h; in short: as §1
SF-295 = assay: Antitumor activity against human SF295 cells after 48 hrs by sulforhodamine B assay; type: functional; conditions: SF-295, 48 h; in short: as §1
SW-620 = assay: Antitumor activity against human SW620 cells after 48 hrs by sulforhodamine B assay; type: functional; conditions: SW-620, 48 h; in short: as §1
SNB-19 = assay: Antitumor activity against human SNB19 cells after 48 hrs by sulforhodamine B assay; type: functional; conditions: SNB-19, 48 h; in short: as §1
LOX IMVI = assay: Antitumor activity against human LOXIMVI cells after 48 hrs by sulforhodamine B assay; type: functional; in short: as §1
BT-549 = assay: Antitumor activity against human BT549 cells after 48 hrs by sulforhodamine B assay; type: functional; conditions: BT-549, 48 h; in short: as §1
HCT-15 = assay: Antitumor activity against human HCT15 cells after 48 hrs by sulforhodamine B assay; type: functional; conditions: HCT-15, 48 h; in short: as §1
MDA-MB-435 = assay: Antitumor activity against human MDA-MB-435 cells after 48 hrs by sulforhodamine B assay; type: functional; conditions: MDA-MB-435, 48 h; in short: as §1
NCI-H226 = assay: Antitumor activity against human NCI-H226 cells after 48 hrs by sulforhodamine B assay; type: functional; conditions: NCI-H226, 48 h; in short: as §1
OVCAR-3 = assay: Antitumor activity against human OVCAR3 cells after 48 hrs by sulforhodamine B assay; type: functional; conditions: OVCAR-3, 48 h; in short: as §1
K562 = assay: Antitumor activity against human K562 cells after 48 hrs by sulforhodamine B assay; type: functional; conditions: K562, 48 h; in short: as §2
[3] = Cytotoxic activity against Pgp-deficient human MCF7/VP cells expressing MRP1 after 48 hrs by sulforhodamine B assay; type: functional, cell-based
In short: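 Cells plated at ~15% confluency and allowed 24 h to attach, then exposed to varying test concentrations for 48 h. Survival by SRB binding, reported as % decrease in binding versus ethanol solvent controls, mean of three wells. For NCI/ADR, exposure with 0 or 50 nM vinblastine; for MCF-7/VP, with 0 or 1 nM vincristine.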

OVCAR-5 = assay: Antitumor activity against human OVCAR5 cells after 48 hrs by sulforhodamine B assay; type: functional; conditions: OVCAR-5, 48 h; in short: as §1
U-251 = assay: Antitumor activity against human U251 cells after 48 hrs by sulforhodamine B assay; type: functional; conditions: U-251, 48 h; in short: as §3
UO-31 = assay: Antitumor activity against human UO31 cells after 48 hrs by sulforhodamine B assay; type: functional; conditions: UO-31, 48 h; in short: as §3
SR = assay: Antitumor activity against human SR cells after 48 hrs by sulforhodamine B assay; type: functional; in short: as §2
HT-29 = assay: Antitumor activity against human HT-29 cells after 48 hrs by sulforhodamine B assay; type: functional; conditions: HT-29, 48 h; in short: as §1
COLO 205 = assay: Antitumor activity against human COLO205 cells after 48 hrs by sulforhodamine B assay; type: functional; conditions: COLO 205, 48 h; in short: as §1
MDA-MB-468 = assay: Antitumor activity against human MDA-MB-468 cells after 48 hrs by sulforhodamine B assay; type: functional; conditions: MDA-MB-468, 48 h; in short: as §1
SNB-75 = assay: Antitumor activity against human SNB75 cells after 48 hrs by sulforhodamine B assay; type: functional; conditions: SNB-75, 48 h; in short: as §1
ACHN = assay: Antitumor activity against human ACHN cells after 48 hrs by sulforhodamine B assay; type: functional; in short: as §1
EKVX = assay: Antitumor activity against human EKVX cells after 48 hrs by sulforhodamine B assay; type: functional; in short: as §1
SN12C = assay: Antitumor activity against human SN12C cells after 48 hrs by sulforhodamine B assay; type: functional; in short: as §1
SK-OV-3 = assay: Antitumor activity against human SKOV3 cells after 48 hrs by sulforhodamine B assay; type: functional; conditions: SK-OV-3, 48 h; in short: as §1
SK-MEL-5 = assay: Antitumor activity against human SK-MEL-5 cells after 48 hrs by sulforhodamine B assay; type: functional; conditions: SK-MEL-5, 48 h; in short: as §1
HOP-92 = assay: Antitumor activity against human HOP92 cells after 48 hrs by sulforhodamine B assay; type: functional; conditions: HOP-92, 48 h; in short: as §1
T47D = assay: Antitumor activity against human T47D cells after 48 hrs by sulforhodamine B assay; type: functional; in short: as §3
DU-145 = assay: Antitumor activity against human DU145 cells after 48 hrs by sulforhodamine B assay; type: functional; conditions: DU-145, 48 h; in short: as §1
HOP-62 = assay: Antitumor activity against human HOP62 cells after 48 hrs by sulforhodamine B assay; type: functional; conditions: HOP-62, 48 h; in short: as §1

## COc1cc(CCc2cn(Cc3ccccc3)c3nc(N)nc(C)c23)c(OC)c(OC)c1OC
Bos taurus
  Activity: Active
NCI-H322M
  GI50: 6.92 µM
MCF7 [1]
  Ratio IC50: 0.29
M14
  GI50: 3.33 µM
NCI/ADR-RES
  GI50: 2.02 µM
RPMI-8226
  GI50: 1.69 µM
UACC-62
  GI50: 2.13 µM
OVCAR-8
  GI50: 4.71 µM
MCF7 [2]
  GI50: 1.05 µM
SF-295
  GI50: 1.39 µM
SW-620
  GI50: 3.19 µM
SNB-19
  GI50: 4.68 µM
LOX IMVI
  GI50: 5.29 µM
BT-549
  GI50: 9.75 µM
HCT-15
  GI50: 3.2 µM
MDA-MB-435
  GI50: 0.34 µM
NCI-H226
  GI50: 4.27 µM
OVCAR-3
  GI50: 1.2 µM
K562
  GI50: 2.48 µM
[3]
  IC50: 9 µM
OVCAR-5
  GI50: 11.9 µM
U-251
  GI50: 3.93 µM
UO-31
  GI50: 5.37 µM
SR
  GI50: 2.35 µM
HT-29
  GI50: 3.6 µM
COLO 205
  GI50: 2.8 µM
MDA-MB-468
  GI50: 2.82 µM
SNB-75
  GI50: 2.25 µM
ACHN
  GI50: 9.36 µM
EKVX
  GI50: 7.73 µM
SN12C
  GI50: 6.86 µM
SK-OV-3
  GI50: 2.98 µM
SK-MEL-5
  GI50: 1.46 µM
HOP-92
  GI50: 1.39 µM
T47D
  GI50: 1.69 µM
DU-145
  GI50: 2.5 µM
HOP-62
  GI50: 3.96 µM
